Substitutions are numbered along the chain they refer to. Read-outs that look alike come from different tables or passages of the source.
What was measured:
SETD8 [1] = target: T1, SETD8 (Homo sapiens, UniProt Q9NQR1); experiment: SETD8 scintillation proximity assay; type: biochemical
T1 sequence (Q9NQR1 232-393): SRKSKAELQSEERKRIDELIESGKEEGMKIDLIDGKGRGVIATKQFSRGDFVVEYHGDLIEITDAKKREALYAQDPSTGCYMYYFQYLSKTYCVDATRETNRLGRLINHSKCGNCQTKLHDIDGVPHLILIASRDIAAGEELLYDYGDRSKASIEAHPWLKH

SETD8 [2] = target: T1, SETD8; experiment: Mass spectrometry of covalent modification, wild-type SETD8; type: binding; conditions: for covalent adduct formation by MS: purified SETD8 with full SET domain, 3 hours incubation
Summary of the method: (§1)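 Catalytic domain of SETD8 (wild type, C311S or C343S; the C311S protein carried a His tag) at 7 μM was incubated with 20–200 μM test compound in water for over 3 h. Samples were analysed by electrospray LC/MS time-of-flight to detect covalent adducts. Masses of each protein without compound were recorded as controls.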

C311S mutant of SETD8 = target: T2, C311S mutant of SETD8 (Homo sapiens, UniProt Q9NQR1, C311S); experiment: Mass spectrometry of covalent modification, SETD8 C311S mutant; type: binding
T2 sequence (Q9NQR1 232-393 C311S): T1 sequence (Q9NQR1 232-393) with C80S
Summary of the method: as §1

C343S mutant of SETD8 = target: T3, C343S mutant of SETD8 (Homo sapiens, UniProt Q9NQR1, C343S); experiment: Mass spectrometry of covalent modification, SETD8 C343S mutant; type: binding
T3 sequence (Q9NQR1 232-393 C343S): T1 sequence (Q9NQR1 232-393) with C112S
Summary of the method: as §1

PRC2 = PRC2 (Homo sapiens, UniProt Q15910); experiment: Mass spectrometry of covalent labeling, PRC2; type: binding
SMYD2 = SMYD2 (Homo sapiens, UniProt Q9NRG4); experiment: Mass spectrometry of covalent labeling, SMYD2; type: binding
SMYD3 = target: T4, SMYD3 (Homo sapiens, UniProt Q9H7B4); experiment: Mass spectrometry of covalent labeling, SMYD3; type: binding
T4 sequence (Q9H7B4 1-428): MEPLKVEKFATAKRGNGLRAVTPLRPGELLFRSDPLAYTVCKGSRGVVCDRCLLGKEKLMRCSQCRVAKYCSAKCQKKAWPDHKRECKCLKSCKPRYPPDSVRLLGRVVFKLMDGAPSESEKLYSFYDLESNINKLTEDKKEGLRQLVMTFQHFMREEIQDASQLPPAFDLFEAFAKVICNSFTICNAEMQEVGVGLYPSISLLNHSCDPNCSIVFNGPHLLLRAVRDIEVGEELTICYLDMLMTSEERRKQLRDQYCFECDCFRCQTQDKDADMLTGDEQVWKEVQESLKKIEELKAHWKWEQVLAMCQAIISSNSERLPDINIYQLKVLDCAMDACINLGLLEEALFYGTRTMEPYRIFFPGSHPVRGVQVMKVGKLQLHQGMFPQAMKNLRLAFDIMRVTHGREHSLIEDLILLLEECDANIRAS

[3] = test system: 28 other methyltransferases; experiment: Methyltransferase selectivity assays; type: biochemical
[4] = test system: H4K20me mark in HeLa cells; experiment: H4K20me mark in HeLa cells; type: cell-based; conditions: up to 10μM
SETD8 [5] = target: T1, SETD8; experiment: Residual enzymatic activity of the purified 3-SETD8 adduct; type: biochemical; conditions: purified monomer and dimer of 3-SETD8 adduct
Summary of the method: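 SETD8 was incubated with the covalent test compound until adduct formation was complete by MS. The adduct was purified by gel filtration, giving monomer and dimer forms that interconvert. Each form was then tested in the enzymatic assay and compared with wild-type SETD8.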

SETD8 [6] = conditions: cited from earlier work

Chain of SMYD2 (Q9NRG4 whole entry, species assumed): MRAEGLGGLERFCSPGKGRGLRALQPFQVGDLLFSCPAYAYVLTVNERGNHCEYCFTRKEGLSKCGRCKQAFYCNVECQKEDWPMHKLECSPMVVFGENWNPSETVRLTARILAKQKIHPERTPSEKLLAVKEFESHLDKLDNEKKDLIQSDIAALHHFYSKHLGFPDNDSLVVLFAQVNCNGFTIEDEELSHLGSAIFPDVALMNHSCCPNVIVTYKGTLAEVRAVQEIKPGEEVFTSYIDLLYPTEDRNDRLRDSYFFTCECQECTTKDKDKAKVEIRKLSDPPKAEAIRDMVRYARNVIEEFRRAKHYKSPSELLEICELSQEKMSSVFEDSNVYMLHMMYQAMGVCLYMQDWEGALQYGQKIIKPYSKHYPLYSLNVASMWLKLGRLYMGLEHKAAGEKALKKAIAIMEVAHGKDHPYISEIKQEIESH
Chain of PRC2 (Q15910 whole entry): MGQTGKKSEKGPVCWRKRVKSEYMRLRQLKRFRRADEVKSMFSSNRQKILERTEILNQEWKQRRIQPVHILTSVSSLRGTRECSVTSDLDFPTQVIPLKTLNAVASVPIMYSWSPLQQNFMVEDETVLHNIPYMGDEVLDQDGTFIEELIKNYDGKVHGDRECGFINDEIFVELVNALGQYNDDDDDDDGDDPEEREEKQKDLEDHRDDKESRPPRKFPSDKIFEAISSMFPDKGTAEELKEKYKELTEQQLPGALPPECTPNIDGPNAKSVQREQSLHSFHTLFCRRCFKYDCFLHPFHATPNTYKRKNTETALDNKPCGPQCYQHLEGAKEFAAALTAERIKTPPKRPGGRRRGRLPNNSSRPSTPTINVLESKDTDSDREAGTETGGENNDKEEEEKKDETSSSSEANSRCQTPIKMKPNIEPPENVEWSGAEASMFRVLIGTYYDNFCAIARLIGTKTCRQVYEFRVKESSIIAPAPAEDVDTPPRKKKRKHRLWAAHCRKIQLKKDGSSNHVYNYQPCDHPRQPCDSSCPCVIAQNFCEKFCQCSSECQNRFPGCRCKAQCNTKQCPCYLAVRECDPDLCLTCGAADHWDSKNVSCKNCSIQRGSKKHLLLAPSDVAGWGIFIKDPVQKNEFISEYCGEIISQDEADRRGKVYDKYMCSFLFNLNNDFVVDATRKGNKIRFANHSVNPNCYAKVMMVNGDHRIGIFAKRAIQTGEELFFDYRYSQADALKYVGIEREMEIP
Chain of PRC2 (O75530 whole entry partner): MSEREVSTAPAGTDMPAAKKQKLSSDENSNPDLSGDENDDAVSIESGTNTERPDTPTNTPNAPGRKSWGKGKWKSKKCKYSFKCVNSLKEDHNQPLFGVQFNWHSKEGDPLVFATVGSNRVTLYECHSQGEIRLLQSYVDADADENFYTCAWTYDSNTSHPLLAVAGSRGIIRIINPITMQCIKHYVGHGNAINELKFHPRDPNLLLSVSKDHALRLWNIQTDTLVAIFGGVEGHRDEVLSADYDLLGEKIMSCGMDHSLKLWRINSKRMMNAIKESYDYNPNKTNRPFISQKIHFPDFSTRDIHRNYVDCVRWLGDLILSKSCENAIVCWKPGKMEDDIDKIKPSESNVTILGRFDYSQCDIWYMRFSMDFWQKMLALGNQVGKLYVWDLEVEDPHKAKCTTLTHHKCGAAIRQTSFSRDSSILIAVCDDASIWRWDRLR
Chain of PRC2 (Q15022 whole entry partner): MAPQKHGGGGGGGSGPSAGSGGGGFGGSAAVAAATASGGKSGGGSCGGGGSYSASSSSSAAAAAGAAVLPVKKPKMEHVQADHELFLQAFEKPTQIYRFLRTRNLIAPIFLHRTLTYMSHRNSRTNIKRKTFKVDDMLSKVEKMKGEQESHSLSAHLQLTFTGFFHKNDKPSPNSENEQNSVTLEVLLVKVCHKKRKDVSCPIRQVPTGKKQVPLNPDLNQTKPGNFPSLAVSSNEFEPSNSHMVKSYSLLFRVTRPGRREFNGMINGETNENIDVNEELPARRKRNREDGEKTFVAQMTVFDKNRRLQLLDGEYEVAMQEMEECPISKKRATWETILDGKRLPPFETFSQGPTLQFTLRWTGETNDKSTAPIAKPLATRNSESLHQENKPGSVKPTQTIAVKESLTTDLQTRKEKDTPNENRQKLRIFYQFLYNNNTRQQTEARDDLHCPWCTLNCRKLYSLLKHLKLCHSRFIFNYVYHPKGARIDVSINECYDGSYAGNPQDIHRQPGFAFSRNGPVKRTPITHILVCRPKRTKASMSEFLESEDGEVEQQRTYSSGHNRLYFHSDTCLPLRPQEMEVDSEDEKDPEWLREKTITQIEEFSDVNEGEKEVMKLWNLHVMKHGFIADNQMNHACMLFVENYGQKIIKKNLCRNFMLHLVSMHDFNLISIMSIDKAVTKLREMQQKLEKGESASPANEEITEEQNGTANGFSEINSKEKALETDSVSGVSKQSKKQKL

Compound	Hillslope (SETD8 [1]; incubation with SETD8 for 1 or 5 hours, both incubation times)	covalent modification of SETD8 in presence of glutathione (SETD8 [2]; 5 mM glutathione (GSH))	covalent adduct formation by MS (SETD8 [2])	covalent adduct formation by MS (C311S mutant of SETD8)	covalent adduct formation by MS (C343S mutant of SETD8)	labeling by MS analysis (PRC2)	labeling by MS analysis (SMYD2)	labeling by MS analysis (SMYD3)	selectivity for SETD8 over other methyltransferases [3]	selectivity for SETD8 over other methyltransferases ([3]; listed as MS453)	reduction in the H4K20me mark [4]	enzymatic activity retained by adduct relative to wild-type SETD8 (SETD8 [5])	activity in the SETD8 biochemical assay (SETD8 [1])	mechanism of action (SETD8 [6])	IC50 (SETD8 [6]; read-out: potency in vitro) [µM]
C=CC(=O)NCCCNc1nc(N2CCCC2)nc2cc(OC)c(OC)cc12 [compound 3, N-(3-((6,7-Dimethoxy-2-(pyrrolidin-1-yl)quinazolin-4-yl)amino)propyl)acrylamide]	1.2	not affected	efficiently forms a single-modified covalent adduct	did not form an adduct	formed a single-modified adduct	no labeling	no labeling	no labeling	selective for SETD8 over 30 other methyltransferases	selective for SETD8 against 28 other methyltransferases	did not observe significant reduction	about 10%	–	–	–
C=CC(=O)NCCCN(C)c1nc(N2CCCC2)nc2cc(OC)c(OC)cc12 [compound 4, N-(3-((6,7-Dimethoxy-2-(pyrrolidin-1-yl)quinazolin-4-yl)(methyl)amino)propyl)acrylamide]	–	–	did not covalently modify SETD8	–	–	–	–	–	–	–	–	–	inactive	–	–
nauhoic acid A	–	–	–	–	–	–	–	–	–	–	–	–	–	SAM-competitive	6.5
